Our source for the inhibition in vivo, Activity and TGI values is ChEMBL document CHEMBL5705901, “Exploiting selective BCL-2 family inhibitors to dissect cell survival dependencies and define improved strategies for cancer therapy” (Sci Transl Med, 2015).

Data set [1] has as its system NCI-H1650. Briefly: Antitumor activity against human NCI-H1650 cells xenografted in SCID-bg mouse assessed as maximum tumor growth inhibition at 7.5 mg/kg, iv administered as single dose relative to control. As to conditions: read-out: TGI. Type of data set: functional. In outline: (§1)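 NCI-H1650 NSCLC xenografts, ten mice per group. Arms: vehicle; docetaxel iv once at 7.5 mg/kg; oral agent daily for 14 days at 25 mg/kg; and the two combined. TGImax = 100(1 − Tv/Cv) from mean volumes. TGD = 100(T/C − 1) from median times to reach 1 cm3.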
In general terms: In xenograft studies the graft and the host belong to different species.

Data set [2] relates to NCI-H1650. Briefly: Antitumor activity against human NCI-H1650 cells xenografted in SCID-bg mouse assessed as tumor growth delay at 7.5 mg/kg, iv administered as single dose relative to control. It is filed as functional. In outline:
as §1

Data set [3] deals with MDA-MB-231. The experiment in a line: Antitumor activity against LC3 positive human MDA-MB-231 cells xenografted in SCID mouse assessed as maximum tumor growth inhibition at 7.5 mg/kg, iv administered as single dose relative to control. It is filed as functional. As to conditions: read-out: TGI. In short, it runs like this: (§2)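 MDA-MB-231 LC3 metastatic breast cancer xenograft, 10 mice per group, with a vehicle control. Dosing: oral agent 25 mg/kg daily for 14 days; docetaxel 7.5 mg/kg iv once; combination gives both regimens. Mean tumor volumes tracked. TGImax = 100(1 − Tv/Cv) from mean treated vs control volumes. TGD = 100(T/C − 1) from median times to reach 1 cm3.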

For data set [4], the system named is MDA-MB-231. The experiment in a line: Antitumor activity against LC3 positive human MDA-MB-231 cells xenografted in SCID mouse assessed as tumor growth delay at 7.5 mg/kg, iv administered as single dose relative to control. It is filed as functional. In short, it runs like this:
as §2

The nature of data set [5]: Toxicity in iv dosed SCID-bg mouse assessed as tolerance. It is filed as organism-based. As to conditions: in vivo.
A short description of data set [6]: Toxicity in iv dosed SCID-bg mouse assessed as body weight loss relative to control. It is filed as organism-based. The conditions noted are these: in vivo.
In data set [7] the test system is NCI-H747. The experiment in a line: Antitumor activity against human NCI-H747 cells xenografted in iv dosed SCID-bg mouse assessed as maximum tumor growth inhibition relative to control. Type of data set: functional.
In data set [8] the test system is NCI-H747. The experiment in a line: Antitumor activity against human NCI-H747 cells xenografted in iv dosed SCID-bg mouse assessed as tumor growth delay relative to control. Type of data set: functional. In short, it runs like this: (§3)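 Tumor volume-based endpoints. TGD = 100(T/C − 1), where T and C are the median times for the treated and control groups to reach 1 cm3. Groups were five mice for NCI-H747 and OVCAR-5 and eight for NCI-H358. Docetaxel was given intravenously and the test agent orally.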

Data set [9] in a line: Toxicity in iv dosed SCID mouse assessed as tolerance. Type of data set: organism-based. As to conditions: in vivo.
In data set [10] the test system is A549. Briefly: Antitumor activity against 3 times passaged human A549 cells xenografted in iv dosed SCID mouse assessed as maximum tumor growth inhibition relative to control. Type of data set: functional.
The test system of data set [11] is A549. Briefly: Antitumor activity against 3 times passaged human A549 cells xenografted in iv dosed SCID mouse assessed as tumor growth delay relative to control. It is filed as functional.
The test system of data set [12] is EBC-1. The experiment in a line: Antitumor activity against human EBC-1 cells xenografted in iv dosed SCID-bg mouse assessed as maximum tumor growth inhibition relative to control. It is filed as functional.
In data set [13] the test system is EBC-1. The experiment in a line: Antitumor activity against human EBC-1 cells xenografted in iv dosed SCID-bg mouse assessed as tumor growth delay relative to control. Type of data set: functional.
Data set [14] relates to OVCAR-5. Briefly: Antitumor activity against human OVCAR-5 xenografted in iv dosed SCID mouse assessed as maximum tumor growth inhibition relative to control. It is filed as functional.
Data set [15] relates to OVCAR-5. Briefly: Antitumor activity against human OVCAR-5 xenografted in iv dosed SCID mouse assessed as tumor growth delay relative to control. It is filed as functional. In outline:
as §3

Data set [16] has as its system NCI-H358. The experiment in a line: Antitumor activity against human NCI-H358 cells xenografted in iv dosed SCID mouse assessed as maximum tumor growth inhibition relative to control. Type of data set: functional.
The subject of data set [17] is NCI-H358. The experiment in a line: Antitumor activity against human NCI-H358 cells xenografted in iv dosed SCID mouse assessed as tumor growth delay relative to control. It is filed as functional. In outline:
as §3

A short description of data set [18]: Toxicity in iv dosed SCID mouse assessed as body weight loss relative to control. It is filed as organism-based. The conditions noted are these: in vivo.
A short description of data set [19]: Toxicity in Sprague-Dawley rat assessed as inhibition of granulopoiesis by measuring reduction in neutrophil count at 5 mg/kg, iv administered once and measured on day 6 by microscopic analysis relative to control. Type of data set: organism-based. Further details: scale not given: the % may be the effect or the level left. As to conditions: in vivo, 144 h, time 6 day. In outline:
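Male Sprague-Dawley rats, n = 10 per group: docetaxel 5 mg/kg i.v. once, or oral inhibitor daily for 5 days (30, 50 or 7 mg/kg depending on agent), alone or combined with docetaxel, against vehicles. Total neutrophil and platelet counts in blood collected on day 6; Tukey-Kramer test versus vehicle.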

Bounds are passed on as bounds.

Usually TGI stands for the reduction of tumour growth relative to the control group.

With `CC(=O)O[C@@]12CO[C@@H]1C[C@H](O)[C@@]1(C)C(=O)[C@H](O)C3=C(C)[C@@H](OC(=O)[C@H](O)[C@@H](NC(=O)OC(C)(C)C)c4ccccc4)C[C@@](O)([C@@H](OC(=O)c4ccccc4)[C@H]21)C3(C)C` [DOCETAXEL ANHYDROUS], the inhibition in vivo at 7.5 mg/kg with NCI-H1650 [1] was determined as 82%; with MDA-MB-231 [3] it was 73%. For the same molecule, the Activity is 52% with NCI-H1650 [2]; 82% with MDA-MB-231 [4]; “Non-Toxic” in [5]; under 9% in data set [6]; 113% in the data set with NCI-H747 [8]; “Non-Toxic” in data set [9]. Further, the Activity in the data set on A549 [11] is 108%; with EBC-1 [13], 44%; in the data set on OVCAR-5 [15], 54%; in the data set with NCI-H358 [17], 47%; in data set [18], under 9%; in data set [19], 61%. The TGI with NCI-H747 [7] was determined as 52%; with A549 [10], 71%; in the data set on EBC-1 [12], 76%; in the data set on OVCAR-5 [14], 39%; in the data set with NCI-H358 [16], 58%.
